Laboratory results: ChEMBL document CHEMBL1124747, “Properties of the nucleic acid photoaffinity labeling agent 3-azidoamsacrine” (J Med Chem, 1990)

Columns and labels:
[1] = Half-life was evaluated in water in the absence of light; assay type: ADME
[2] = Ability to block cleavage of AG/CT site in AluI enzyme with the light activated test compound, DNA ratio 1(no. of sites=16); += light activation
How it was run: (§1)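 pBR322 plasmid mixed with drug at 0.015, 0.12 or 0.48 mM (drug:DNA 1:8, 1:1 or 4:1), equilibrated on ice 30 min in the dark in 5 mM potassium phosphate pH 5.5, then irradiated 1 h with a medium-pressure Hg lamp (<340 nm filtered); dark set kept as control. Digested overnight with 10× excess enzyme plus DTT; fragments resolved on 1.2% agarose in TBE.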

[3] = Ability to block cleavage of AG/CT site in AluI enzyme with the light activated test compound, DNA ratio 1:8(no. of sites=16); += light activation; how it was run: as §1
[4] = Ability to block cleavage of AG/CT site in AluI enzyme with the light activated test compound, DNA ratio 4(no. of sites=16); += light activation; how it was run: as §1
[5] = Ability to block cleavage of TTT/AAA site in DraI enzyme with the light activated test compound/DNA ratio 1:8(no. of sites=3); += light activation; how it was run: as §1
[6] = Ability to block cleavage of TTT/AAA site in DraI enzyme with the light activated test compound/DNA ratio 4(no. of sites=3); += light activation; how it was run: as §1
[7] = Ability to block cleavage of TTT/AAA site in DraI enzyme with the light activated test compound/DNA ratio 1(no. of sites=3); += light activation; how it was run: as §1
[8] = Ability to block cleavage of GG/CC site in HaeIII enzyme with the light activated test compound/DNA ratio 1(no. of sites=22); += light activation; how it was run: as §1
[9] = Ability to block cleavage of GG/CC site in HaeIII enzyme with the light activated test compound/DNA ratio 1:8(no. of sites=22); += light activation; how it was run: as §1
[10] = Ability to block cleavage of GG/CC site in HaeIII enzyme with the light activated test compound/DNA ratio 4(no. of sites=22); += light activation; how it was run: as §1
[11] = Ability to block cleavage of G/ANTC site in Hinf1 enzyme with the light activated test compound/DNA ratio 1(no. of sites=10); += light activation; how it was run: as §1
[12] = Ability to block cleavage of G/ANTC site in Hinf1 enzyme with the light activated test compound/DNA ratio 1:8(no. of sites=10); += light activation; how it was run: as §1
[13] = Ability to block cleavage of G/ANTC site in Hinf1 enzyme with the light activated test compound/DNA ratio 4(no. of sites=10); += light activation; how it was run: as §1
[14] = Ability to block cleavage of C/CGG site in HpaII enzyme with the light activated test compound/DNA ratio 1(no. of sites=26); += light activation; how it was run: as §1
[15] = Ability to block cleavage of C/CGG site in HpaII enzyme with the light activated test compound/DNA ratio 1:8(no. of sites=26); += light activation; how it was run: as §1
[16] = Ability to block cleavage of C/CGG site in HpaII enzyme with the light activated test compound/DNA ratio 4(no. of sites=26); += light activation; how it was run: as §1
[17] = Induction frequency for L5178Y cells was evaluated at dose 0.005 mg/mL in dark-I condition (expt-I); assay type: functional, Mus musculus
How it was run: (§2)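 L5178Y suspension cells (3 × 10^6/mL, 5% CO2, 37 °C, shaking) exposed 20 h without activating enzyme; light arm irradiated 6.5 min (Hg lamp, <340 nm filtered). Cells washed, grown 24 h more and kept at 3 × 10^5/mL. Viability from 200 cells in soft agar; TFT (0.1 mg/mL) resistant colonies from 10^6 cells in triplicate dishes, counted at 10 days.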

[18] = Relative mutation induction for L5178Y cells was evaluated at dose 0.005 mg/mL in dark condition (expt-II); assay type: functional, Mus musculus; how it was run: as §2
[19] = Relative mutation induction for L5178Y cells was evaluated at dose 0.005 mg/mL in light condition (expt-II); assay type: functional, Mus musculus; how it was run: as §2
[20] = Relative toxicity against mammalian L5178Y cells at dose 0.005 mg/mL in dark condition (expt-II); assay type: functional, Mus musculus
How it was run: (§3)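 L5178Y mouse cells in suspension, 3 × 10^6 cells/mL, were exposed for 20 h at 37 °C in a shaker at 150 rpm under 5% CO2, without an activating enzyme. Light arms were irradiated for 6.5 min with a medium-pressure Hg lamp filtered to remove light below 340 nm; dark arms were not. Toxicity was taken as the Coulter-counted density of treated cells versus solvent control.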

[21] = Relative toxicity against mammalian L5178Y cells at dose 0.005 mg/mL in light condition (expt-II); assay type: functional, Mus musculus; how it was run: as §3
[22] = Viability of L5178Y cells was evaluated at dose 0.005 mg/mL in dark condition (expt-II); assay type: functional, Mus musculus
How it was run: (§4)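 L5178Y cells were exposed for 20 h at 3 × 10^6 cells/mL. Light arms then received 6.5 min of Hg-lamp irradiation filtered to remove light below 340 nm. Cells were washed twice in Fischer's medium, grown a further 24 h and held at 3 × 10^5 cells/mL. For viability, 200 cells were plated in soft-agar cloning medium in triplicate dishes, and colonies were counted by an automated counter after 10 days.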

[23] = Viability of L5178Y cells was evaluated at dose 0.005 mg/mL in light condition (expt-II); assay type: functional, Mus musculus; how it was run: as §4
[24] = Mutation frequency for L5178Y cells was evaluated at dose 0.005 mg/mL in dark-I condition (expt-I); assay type: functional, Mus musculus; how it was run: as §2
[25] = Mutation frequency for L5178Y cells was evaluated at dose 0.005 mg/mL in light-I condition (expt-I); assay type: functional, Mus musculus; how it was run: as §2
[26] = Mutation frequency for L5178Y cells was evaluated at dose 0.008 mg/mL in dark-II condition (expt-I); assay type: functional, Mus musculus; how it was run: as §2
[27] = Relative mutation induction for L5178Y cells was evaluated at dose 0.005 mg/mL in dark-I condition (expt-I); assay type: functional, Mus musculus; how it was run: as §2
[28] = Relative mutation induction for L5178Y cells was evaluated at dose 0.005 mg/mL in light-I condition (expt-I); assay type: functional, Mus musculus; how it was run: as §2
[29] = Relative mutation induction for L5178Y cells was evaluated at dose 0.008 mg/mL in dark-II condition (expt-I); assay type: functional, Mus musculus

half-life [1]: > 14 days
Blockage activity [2]: Light activation
Blockage activity [3]: Light activation
Blockage activity [4]: Light activation
Blockage activity [5]: Light activation
Blockage activity [6]: Light activation
Blockage activity [7]: Light activation
Blockage activity [8]: Light activation
Blockage activity [9]: Light activation
Blockage activity [10]: Light activation
Blockage activity [11]: Light activation
Blockage activity [12]: Light activation
Blockage activity [13]: Light activation
Blockage activity [14]: Light activation
Blockage activity [15]: Light activation
Blockage activity [16]: Light activation
SMILES: COc1cc(NS(C)(=O)=O)ccc1Nc1c2ccccc2nc2cc(N=[N+]=[N-])ccc12.Cl
Induced frequency [17]: 319
Relative activity [18]: 124
Relative activity [19]: 28
Relative toxicity [20]: 65
Relative toxicity [21]: 65
Viability [22]: 37.7
Viability [23]: 35.7
Mutation frequency [24]: 427 10e6 F
Mutation frequency [25]: 434 10e6 F
Mutation frequency [26]: 565 10e6 F
Relative activity [27]: 53
Relative activity [28]: 30
Relative activity [29]: 23
